Test results: article PMC8247525 (Diabetes Care, 2021)
Values belong to the substance of their own block, whether it stands above or below them. Starred links: 1 amine or outer side, 2 acyl side, 3 side chain; linkers in the order of their positions; H or OH if unused. Groups on a side chain read outwards from the residue. No end group written: not given here. *: point of attachment. γGlu = O=C(O)[C@H](CCC(=O)[*:2])N[*:1]; Palmitoyl = CCCCCCCCCCCCCCCC(=O)*

Tests used:
[1] = cited from earlier work; for Reduction of mean body weight: head-to-head phase 2 trial of semaglutide with liraglutide
[2] = system: participants with overweight or obesity and type 2 diabetes; test: Phase 2b study: hepatic parameters; assay type: in vivo, human; conditions: LS mean (95% CI); for Percent change from baseline in GGT levels: after 54 weeks, ad hoc
[3] = system: participants with overweight or obesity and type 2 diabetes; test: Phase 2b study: body weight; assay type: in vivo, human; conditions: for Percent change in body weight from baseline to week 14: LS mean (95% CI), ANCOVA, LOCF; for Weight loss, placebo-adjusted change from baseline: week 54
[4] = system: participants with overweight or obesity and type 2 diabetes; test: Phase 2b study: safety; assay type: in vivo, human
[5] = system: participants with overweight or obesity and type 2 diabetes; test: Phase 2b study: anti-drug antibodies and exposure; assay type: in vivo, human
Summary of the method: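 Dosing started at 100 µg and rose weekly by 100 µg. Anti-drug antibodies, a secondary end point, were measured in all treated participants by a high-sensitivity assay. Titers were split at 80 and related to trough drug concentrations.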

[6] = system: participants with overweight or obesity and type 2 diabetes; test: Phase 2b study: glycemic control; assay type: in vivo, human; conditions: on metformin, LS mean (95% CI), ANCOVA, LOCF
[7] = liraglutide 1.8 mg s.c. once daily
[8] = cotadutide 300 µg s.c. once daily
[9] = cotadutide 100 µg s.c. once daily
[10] = cotadutide 200 µg s.c. once daily

Substance: semaglutide
- Reduction of mean body weight [1]: 6.0–13.8%

Substance: Liraglutide: GLP-1 receptor monoagonist, open-label active comparator 1.8 mg (HAEGTFTSDVSSYLEGQAAK([γGlu-Palmitoyl])EFIAWLVRGRG; chains of the INN, looked up) [reference compound]
- Reduction of mean body weight [1]: 7.8%
- Reduction of body weight ([1]; phase 2 and phase 3 clinical trials): 6–8%
- Percent change from baseline in GGT levels [2, 7]: –10.54 [–24.41, 3.33] %
- Percent change in body weight from baseline to week 14 ([3]; liraglutide 1.8 mg s.c. once daily, open-label): –3.44 [–4.20, –2.68] %
- Weight loss, placebo-adjusted change from baseline [3, 7]: –2.65%

- Impact of ADA titer above 80 on pharmacokinetics, relative to population average ([5]; cotadutide, trough concentrations higher at titer >80): approximately twofold
Substance: Cotadutide
- Pulse rate versus placebo ([4]; all tested doses of cotadutide, all P = 0.001 to P = 0.006): Increases in pulse rates
- Systolic blood pressure [4, 8]: reduction in systolic blood pressure
- Rate pressure product ([4]; cotadutide treatment, ad hoc): no notable changes in rate pressure product
- Percent change in fatty liver index, change from baseline [2, 9]: –8.08 [–10.62, –5.54] %
- Percent change from baseline in GGT levels [2, 9]: –10.54 [–26.75, 5.68] %
- Percent change in fatty liver index, change from baseline [2, 10]: –6.73 [–8.29, –5.17] %
- Percent change in fatty liver index, change from baseline [2, 8]: –8.18 [–9.79, –6.57] %
- Percent change from baseline in GGT levels [2, 8]: –12.17 [–22.45, –1.90] %
- Anti-drug antibody (ADA) incidence ([5]; cotadutide-treated participants, all doses, high-sensitivity assay): 60.8%
- Change from baseline to week 14 in HbA1c levels [6, 9]: –1.11 [–1.30, –0.93]
- Change from baseline to week 14 in HbA1c levels [6, 10]: –1.32 [–1.44, –1.21]
- Change from baseline to week 14 in HbA1c levels [6, 8]: –1.26 [–1.38, –1.14]
- Percent change in body weight from baseline to week 14 [3, 9]: –2.98 [–3.87, –2.09] %
- Percent change in body weight from baseline to week 14 [3, 10]: –3.67 [–4.22, –3.13] %
- Percent change in body weight from baseline to week 14 [3, 8]: –5.01 [–5.57, –4.45] %
- Weight loss, placebo-adjusted change from baseline [3, 8]: –4.34%
